Here are results for one molecule from ChEMBL document CHEMBL4665652, “Discovery of novel quinoline sulphonamide derivatives as potent, selective and orally active RORγ inverse agonists” (Bioorg Med Chem Lett, 2019).

For orientation: AUC(0-t) means exposure summed from dosing to a finite time, without extrapolation to infinity. What is called half-life is how long it takes for the measured level to halve. High values mean slow decline, low ones rapid decline. As usually defined, the Tmax is the time from dosing to the highest level. For orientation: EC50 means the concentration at which the effect is half-maximal. As usually defined, the Cmax is the peak of the concentration-time curve.

Data set [1] is described as follows: In vivo inverse agonist activity at RORgamma in MOG(35-55) peptide/PTX-induced mechanistic C57BL/6 mouse model assessed as anti-CD3 induced IL-6 level in serum at 30 mg/kg, po dosed for 5 days during MOG/PTX priming and followed by 45 mins prior to anti-CD3 challenge and measured after 2 hrs relative to control. Format: functional. To be noted: time 5 day. An outline of the steps:
(§1)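 Mice immunized with mouse MOG35-55 peptide plus pertussis toxin. After 5 days, compound given orally as a suspension in methylcellulose 400cp + 1% poloxamer, 45 min before an anti-CD3 challenge. Circulating cytokines measured 2 h later. Comparison vs vehicle by Dunnett post test.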

The nature of data set [2]: AUClast in mouse at 30 mg/kg, po. It counts as ADME, organism-based. Also on record: time 0 - last, route oral, dose 30 mg/kg. The settings on record: in vivo. An outline of the steps:
(§2)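 Mice dosed orally at 10, 30 or 100 mg/kg as a suspension in 1% methylcellulose 400cp + 0.1% Poloxamer (188). Tmax, Cmax, AUClast and oral t1/2 were taken from plasma concentration–time profiles. Ratios are the value at each dose over the value at 10 mg/kg.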

Data set [3] is described as follows: In vivo inverse agonist activity at RORgamma in MOG(35-55) peptide/PTX-induced mechanistic C57BL/6 mouse model assessed as anti-CD3 induced IFNgamma level in serum at 100 mg/kg, po dosed for 5 days during MOG/PTX priming and followed by 45 mins prior to anti-CD3 challenge and measured after 2 hrs relative to control. Format: functional. To be noted: time 5 day. The gist of the method: as §1

Data set [4] in a line: Half life in mouse at 1 mg/kg, iv. Format: ADME, organism-based. The settings on record: in vivo. An outline of the steps: (§3)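 Mouse PK with iv 1 mg/kg and po 10 mg/kg, oral dose as a suspension in 1% methylcellulose 400cp + 0.1% Poloxamer 188. Plasma clearance (total and unbound), iv t1/2 and oral bioavailability F were derived from the iv and po profiles.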
The next data set addresses Cytochrome P450 2C9 (Homo sapiens, UniProt P11712). Put plainly: Drug metabolism assessed as CYP2C9 (unknown origin) mediated metabolite formation. It counts as ADME.
Data set [5] is described as follows: Tmax in mouse at 10 mg/kg, po. Format: ADME, organism-based. To be noted: in vivo. An outline of the steps: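 Mice dosed orally with an ascending-dose series at 10, 30 and 100 mg/kg. Compound given as a suspension in 1% methylcellulose 400cp + 0.1% poloxamer. Plasma Tmax taken from the concentration profiles. The Cmax ratio is expressed relative to the 10 mg/kg dose.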

Data set [6] can be described thus: In vivo inverse agonist activity at RORgamma in MOG(35-55) peptide/PTX-induced mechanistic C57BL/6 mouse model assessed as anti-CD3 induced IL-17A level in serum at 100 mg/kg, po dosed for 5 days during MOG/PTX priming and followed by 45 mins prior to anti-CD3 challenge and measured after 2 hrs relative to control. It counts as functional. The settings on record: time 5 day. The gist of the method:
as §1

Data set [7] is described as follows: In vivo inverse agonist activity at RORgamma in MOG(35-55) peptide/PTX-induced mechanistic C57BL/6 mouse model assessed as anti-CD3 induced IL-10 level in serum at 30 mg/kg, po dosed for 5 days during MOG/PTX priming and followed by 45 mins prior to anti-CD3 challenge and measured after 2 hrs (reference value: -11%). The settings on record: time 5 day. It counts as functional. The gist of the method: as §1

Data set [8] can be described thus: Plasma clearance in mouse at 10 mg/kg, po or 1 mg/kg, iv. Format: ADME, organism-based. The gist of the method: as §3
Data set [9] concerns the target T1, Nuclear receptor ROR-gamma (Homo sapiens, UniProt P51449).
T1 sequence (P51449 whole entry): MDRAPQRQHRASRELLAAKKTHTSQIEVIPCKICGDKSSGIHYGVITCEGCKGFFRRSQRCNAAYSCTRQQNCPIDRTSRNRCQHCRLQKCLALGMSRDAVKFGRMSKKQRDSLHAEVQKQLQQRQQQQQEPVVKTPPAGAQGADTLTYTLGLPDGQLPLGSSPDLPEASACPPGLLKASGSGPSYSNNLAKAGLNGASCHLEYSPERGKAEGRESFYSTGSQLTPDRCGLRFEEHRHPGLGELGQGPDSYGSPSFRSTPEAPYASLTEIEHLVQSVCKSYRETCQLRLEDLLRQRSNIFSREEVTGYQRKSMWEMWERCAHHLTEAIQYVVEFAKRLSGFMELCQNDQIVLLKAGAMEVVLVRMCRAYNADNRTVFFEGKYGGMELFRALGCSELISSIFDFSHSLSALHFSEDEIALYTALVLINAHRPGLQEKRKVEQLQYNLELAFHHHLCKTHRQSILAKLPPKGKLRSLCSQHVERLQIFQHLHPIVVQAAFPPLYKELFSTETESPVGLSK
Put plainly: Inverse agonist activity at pSG5GAL4-DBD/LBD fused human RORgamma receptor expressed in COS7 cells co-expressing 5 copies of GAL4 response element after 18 hrs by luciferase reporter gene based assay. Format: cell-based. In general terms: A reporter such as luciferase makes a cellular process visible.

A short description of data set [10]: In vivo inverse agonist activity at RORgamma in MOG(35-55) peptide/PTX-induced mechanistic C57BL/6 mouse model assessed as anti-CD3 induced IL-17F level in serum at 100 mg/kg, po dosed for 5 days during MOG/PTX priming and followed by 45 mins prior to anti-CD3 challenge and measured after 2 hrs relative to control. It counts as functional. The settings on record: time 5 day. An outline of the steps: as §1

In a further data set the test system is Mus musculus. Put plainly: In vivo inverse agonist activity at RORgamma in po dosed MOG(35-55) peptide/PTX-induced mechanistic C57BL/6 mouse model assessed as anti-CD3 induced IL-17A level in serum dosed for 5 days during MOG/PTX priming and followed by 45 mins prior to anti-CD3 challenge and measured after 2 hrs relative to control. Format: functional, organism-based. The settings on record: dose mg/kg 10-100, time 5.0 day. An outline of the steps: as §1

Data set [11] can be described thus: Unbound plasma clearance in mouse at 10 mg/kg, po or 1 mg/kg, iv. Format: ADME, organism-based. The settings on record: in vivo. An outline of the steps:
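Mouse PK using two routes: iv at 1 mg/kg and po at 10 mg/kg. The po dose was a suspension in 1% methylcellulose 400cp + 0.1% Poloxamer 188. Unbound plasma clearance derived from the plasma profiles.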

The nature of data set [12]: In vivo inverse agonist activity at RORgamma in MOG(35-55) peptide/PTX-induced mechanistic C57BL/6 mouse model assessed as anti-CD3 induced IL-17F level in serum at 30 mg/kg, po dosed for 5 days during MOG/PTX priming and followed by 45 mins prior to anti-CD3 challenge and measured after 2 hrs relative to control. It counts as functional. To be noted: time 5 day. An outline of the steps:
as §1

Data set [13] in a line: In vivo inverse agonist activity at RORgamma in MOG(35-55) peptide/PTX-induced mechanistic C57BL/6 mouse model assessed as anti-CD3 induced IL-2 level in serum at 30 mg/kg, po dosed for 5 days during MOG/PTX priming and followed by 45 mins prior to anti-CD3 challenge and measured after 2 hrs relative to control. It counts as functional. To be noted: time 5 day. An outline of the steps: as §1

Data set [14] is described as follows: Cmax in mouse at 10 mg/kg, po. Also on record: route oral, dose 10 mg/kg. To be noted: in vivo. Format: ADME, organism-based. The gist of the method: as §2
Data set [15] can be described thus: Cmax in mouse at 100 mg/kg, po. Format: ADME, organism-based. More on the design: route oral, dose 100 mg/kg. To be noted: in vivo. The gist of the method: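 Oral ascending-dose PK in mice at 100 mg/kg (ratios against 10 mg/kg), given as a suspension in 1% methylcellulose 400cp + 0.1% Poloxamer. Cmax, AUClast and t1/2 come from plasma profiles.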
Data set [16] is described as follows: Stability in human microsomes assessed as unbound intrinsic clearance. Format: ADME, Microsome. The gist of the method: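 Unbound intrinsic clearance measured in human and mouse liver microsomes, expressed in L/h/kg. Values are geometric means of at least two separate runs.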
Data set [17] is described as follows: In vivo inverse agonist activity at RORgamma in MOG(35-55) peptide/PTX-induced mechanistic C57BL/6 mouse model assessed as anti-CD3 induced IL-22 level in serum at 10 mg/kg, po dosed for 5 days during MOG/PTX priming and followed by 45 mins prior to anti-CD3 challenge and measured after 2 hrs relative to control. It counts as functional. The settings on record: time 5 day. An outline of the steps: as §1

Cytochrome P450 2C9, sequence (P11712 whole entry): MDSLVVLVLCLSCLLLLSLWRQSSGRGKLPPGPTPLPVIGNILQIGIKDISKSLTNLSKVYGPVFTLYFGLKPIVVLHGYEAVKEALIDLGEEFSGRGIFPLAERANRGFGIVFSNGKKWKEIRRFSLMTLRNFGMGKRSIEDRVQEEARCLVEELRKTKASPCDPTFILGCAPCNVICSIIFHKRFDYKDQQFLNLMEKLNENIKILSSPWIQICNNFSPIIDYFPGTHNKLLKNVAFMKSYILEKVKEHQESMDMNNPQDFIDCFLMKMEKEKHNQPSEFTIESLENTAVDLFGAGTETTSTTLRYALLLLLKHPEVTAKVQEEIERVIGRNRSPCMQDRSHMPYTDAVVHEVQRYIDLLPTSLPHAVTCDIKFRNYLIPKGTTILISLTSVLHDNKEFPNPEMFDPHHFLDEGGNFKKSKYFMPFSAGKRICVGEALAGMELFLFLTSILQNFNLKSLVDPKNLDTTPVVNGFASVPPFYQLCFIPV

`CNC(=O)[C@@H]1CCCN1S(=O)(=O)c1ccc(Cl)c(COc2cccc3c(-c4cncn4C)cc(C(C)C)nc23)c1Cl`: the Activity in data set [1] was -56%; in data set [3], -81%; in [6], -62%; in [7], 66%; in data set [10], -60%; in the data set with Mus musculus, “Dose-dependent effect”. Also, the Activity in data set [12] is reported as -49%; in data set [13], -30%; in [17] it was -16%. The molecule further had an AUC(0-t) in data set [2] of 34200 ng·h/mL. This molecule also had a half-life in data set [4] of 9.6 min. Also, the Fm at Cytochrome P450 2C9 was determined as 6%. For the same molecule, in data set [5], the Tmax was 15 min. In data set [8], this molecule gave a clearance of 27.5 mL/min/kg. The EC50 in [9] was 0.22 µM. For the same molecule, the CL free in [11] was 1620 mL/min/kg; in data set [16] it was 33 mL/min/kg. Besides, the Cmax in [14] was determined as 3320 ng/mL; in data set [15], 27500 ng/mL.
